PG9 Ab binder: binders of HIV-1 gp120 antibody PG9, primary screen, biochemical, TR-FRET; TR-FRET gp120-PG9 antibody binding; inhibition, % at 6.7 µM; 360,000 tested, 0.43% active; AID 624416, 2012; in the data active = inhibition above about 8.5%
NR1D1 modulator: modulators of Rev-erb alpha DNA binding, primary screen, biochemical, FITC-DNA, fluorescence polarization, uHTS; activity, % at 10 µM; Rev-erbα–FITC-DNA binding, 90 min; AID 1259318, 2017; Nuclear receptor subfamily 1 group D member 1 (Homo sapiens), P20393; 370,000 tested, 0.79% active;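 active = activity above about 14%, limit read from the data; passing the limit was not always enough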;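 also: 0% = DMSO wells with 35 nM protein and 100% = DMSO wells with 750 nM protein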
Target sequence (P20393 whole entry, looked up): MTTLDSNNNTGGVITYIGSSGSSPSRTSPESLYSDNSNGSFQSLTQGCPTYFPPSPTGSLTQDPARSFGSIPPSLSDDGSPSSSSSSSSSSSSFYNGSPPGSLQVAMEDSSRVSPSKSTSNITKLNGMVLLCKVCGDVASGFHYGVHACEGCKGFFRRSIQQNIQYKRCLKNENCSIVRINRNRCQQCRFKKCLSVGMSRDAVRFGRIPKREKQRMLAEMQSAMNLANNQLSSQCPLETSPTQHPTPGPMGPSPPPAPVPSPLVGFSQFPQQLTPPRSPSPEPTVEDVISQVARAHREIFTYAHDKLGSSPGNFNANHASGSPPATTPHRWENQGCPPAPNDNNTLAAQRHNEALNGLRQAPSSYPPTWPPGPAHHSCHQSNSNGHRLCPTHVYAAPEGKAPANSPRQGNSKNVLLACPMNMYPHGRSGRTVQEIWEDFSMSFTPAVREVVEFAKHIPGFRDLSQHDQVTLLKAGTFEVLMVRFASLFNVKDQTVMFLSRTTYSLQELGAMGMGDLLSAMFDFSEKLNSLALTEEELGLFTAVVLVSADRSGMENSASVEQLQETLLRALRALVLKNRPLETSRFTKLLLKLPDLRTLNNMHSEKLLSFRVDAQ
NR2E3 ag-1: inhibitors of NR2E3-RetCOR corepressor binding, primary screen, NR2E3 agonist project, biochemical, TR-FRET, GST-NR2E3, biotin-RetCOR | 1536-well | Photoreceptor-specific nuclear receptor (Homo sapiens), Q9Y5X4 | inhibition of corepressor binding, % at 4.78 µM | 320,000 tested, 0.12% active;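 active = percent inhibition above the cutoff of mean plus 3 SD of all tested compounds, set per screening campaign, cut at about 20% in these data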;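 also: 0% = DMSO wells and 100% = biotin wells as full block of FRET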
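Material: NR2E3–RetCOR corepressor complex | Quantity: 1.35 nM GST-tagged NR2E3 final | Schedule: 5 h at 4 °C | Replication: Singlicate compound wells | Reagent: RetCOR corepressor, biotinylated, 7 nM | Controls: Biotin wells as high control, 0.6% DMSO wells as low control | Signal: TR-FRET, Eu(K)-anti-GST donor, streptavidin-D2 acceptor, ex 340, em 617/671 nm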
NR2E3 ag-2: NR2E3 agonists in two-hybrid cells, primary screen, cell-based, luminescence, CHO-S, Gal4-NCOR/VP16-NR2E3; Photoreceptor-specific nuclear receptor (Homo sapiens), Q9Y5X4; luciferase; inhibition of corepressor binding, % at 3.98 µM; 360,000 tested, 0.35% active; AID 602229, 2012;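 active = inhibition above the mean of all tested compounds plus 3 SD, cut at about 70% in these data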;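 also: 0% = DMSO with NR2E3 transfected cells and 100% = cells lacking NR2E3 construct; higher means lower luciferase signal from less NR2E3 corepressor binding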
PG9 binder conf: binders of anti-gp120 antibody PG9, confirmation, biochemical, TR-FRET. shares compounds with PG9 Ab binder. TR-FRET PG9 antibody binding. inhibition, % at 6.7 µM. 1,500 tested, 90% active. AID 651571, 2012; in the data active = inhibition above about 9%
PGV04 counter: binders of control antibody PGV04, counter-screen for PG9 antibody binder project, biochemical, TR-FRET, distinct HIV envelope site | shares compounds with PG9 Ab binder | TR-FRET PGV04 antibody-gp120 binding | inhibition, % at 6.7 µM | 1,500 tested, 95% active | AID 651604, 2012; in the data active = inhibition above about 9.5%
NR1D1 mod conf: modulators of Rev-erb alpha DNA binding, confirmation, biochemical, FITC-DNA, fluorescence polarization, single point; 3,000 tested, 61% active; 90 min; AID 1259319, 2017; shares compounds with NR1D1 modulator; activation, % at 25 µM;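 active = activation at or above a set limit, or at least 3 SD above the negative control mean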;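 also: 0% = 35 nM protein with DMSO and 100% = 750 nM protein high control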
RORg DNA counter: modulation of RORgamma DNA binding, dose response, counter-screen for Rev-erb alpha modulator project, biochemical, fluorescence polarization, FITC-DNA | AID 1259320, 2017 | purified RORgamma protein-FITC-DNA binding | shares compounds with NR1D1 modulator | 910 tested, 8% active | IC50, µM;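 active = Compounds whose fitted half-maximal concentration for disrupting protein-DNA binding is below 10 micromolar; the record names Rev-erb in its text, so the target is in doubt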
Active calls of the source: *; i = inactive; / = not tested or not shown. The list is not random: actives were taken first. Their share in the collection is about 1.5%.

SMILES | PG9 Ab binder | NR1D1 modulator | NR2E3 ag-1 | NR2E3 ag-2 | PG9 binder conf | PGV04 counter | NR1D1 mod conf | others
CC(=O)Nc1cc(ON=C(C)C)cc([N+](=O)[O-])c1 | 1 | -1 | 0 | -25 | / | / | /
CC(OC(=O)/C(C#N)=C/c1ccc(N(C)C)cc1)C(=O)NCc1ccco1 (stereo not given) | 10* | 3 | 5 | -11 | 17* | 24* | /
Cc1cc(NC(=O)CSc2nc3ccccc3c(=O)n2Cc2ccc(F)cc2)no1 | 42* | 52* | -1 | -26 | 62* | 65* | 26*
Cc1cc(N2CCOCC2)n2nc(C(F)(F)F)c(-c3ccccc3)c2n1 | 0 | 28* | / | 14 | / | / | -2
N#Cc1ccsc1NC(=O)COC(=O)c1cc(Br)ccc1O | 34* | 48* | 9 | -49 | 38* | 60* | 32* | RORg DNA counter=>40
O=C(NCc1ccc(Cl)cc1)c1ccccc1Oc1ccccc1 | 1 | -2 | 3 | 24 | / | / | /
CN(C)c1ccc(C#Cc2ccc3cc(CCCO)oc(=O)c3c2)cc1 | 2 | 28* | 1 | -71 | / | / | 6
O=c1cc(-c2ccccc2)[nH]c2nc3ccccc3n12 | 13* | 24* | 5 | -142 | 20* | 32* | 17*
Brc1ccccc1-c1nc2c3ccccc3ncn2n1 | -2 | 0 | 1 | -103 | / | / | /
COc1ccc(-n2c(SC/C=C/c3ccccc3)nnc2-c2cccs2)cc1 | / | -2 | / | / | / | / | /
CC(=O)Cc1nsc(NC(=O)c2c(-c3ccccc3Cl)noc2C)n1 | -1 | 6 | 1 | 0 | / | / | /
Fc1ccc(-c2nc3ccc(Br)cn3c2Cc2cccc(F)c2)cc1 | -1 | -3 | / | -26 | / | / | /
Cc1nn(Cc2ccc(Cl)c(Cl)c2)c(C)c1NC(=O)c1cc(-c2ccc3c(c2)OCO3)on1 | -2 | -1 | -2 | 6 | / | / | /
COC(=O)c1ccc(NC(=O)c2ccc3nc(C)sc3c2)cc1 | 29* | 39* | -2 | -113 | 32* | 49* | 18*
COc1cccc2c1C(=O)C=C(C)C2=O | -1 | 1 | -19 | -65 | / | / | /
CCCCC(=O)N(C)c1c(CC)nc2c(OCc3ccc(C(F)(F)F)cc3)cccn12 | -1 | 1 | / | 7 | / | / | /
O=C(CSc1nc2nc3c(cc2c(=O)n1-c1ccccc1)CCCC3)Nc1ccccc1 | 18* | 27* | 0 | -7 | 31* | 46* | 20*
O=c1[nH]c(=O)n(C2C[C@@H](O)[C@@H](CO)O2)cc1F (stereo not given in full) | / | 11 | / | / | / | / | /
O=C(CSc1nnc(NC(=O)C2CC2)s1)NCc1ccc(F)cc1 | 0 | 0 | 0 | 8 | / | / | /
N#C/C(=C/c1cn[nH]c1-c1ccc(Br)cc1)C(=O)O | 0 | 3 | -3 | 3 | / | / | /
CCCOc1cccc(C2C(C(=O)c3ccco3)=C(O)C(=O)N2CCN(CC)CC)c1 (stereo not given) | -1 | 0 | 4 | -4 | / | / | /
C=CCn1c(SCC(=O)Nc2sccc2C#N)nc2sc(C)c(C)c2c1=O | 11* | 97* | 9 | 8 | 26* | 44* | 63* | RORg DNA counter=>40
CCNC(=O)Cn1cc(C(F)(F)F)cc(Cl)c1=O | -1 | 7 | -3 | -24 | / | / | /
CCOC(=O)c1cnc2cc(C)nn2c1C | 0 | -4 | -2 | -30 | / | / | /
Cc1ccc2[nH]c(=O)c(COC(=O)c3cccs3)cc2c1 | 18* | 33* | 18 | -39 | 50* | 66* | 21*
SMILES | PG9 Ab binder | NR1D1 modulator | NR2E3 ag-1 | NR2E3 ag-2 | PG9 binder conf | PGV04 counter | NR1D1 mod conf | others
Cc1ccccc1S(=O)(=O)N1CCCc2nc(-c3ccc(Br)cc3)ccc21 | -2 | -3 | / | / | / | / | /
C#CCN1c2ccccc2Sc2cccnc21 | -4 | 1 | -6 | -25 | / | / | /
CC(C)OP(=O)(OC(C)C)/C(C=O)=N\Nc1ccc([N+](=O)[O-])cc1 | -3 | 8 | -2 | -3 | / | / | /
O=C(COc1ccc2ccccc2c1Br)NNC(=O)Nc1ccccc1 | 37* | 281* | -61 | -9 | 41* | 48* | 381* | RORg DNA counter=4*
Cn1cc(CNC(=O)c2cc(-c3ccccc3)nc3ccc(Br)cc23)cn1 | 11* | 13 | 16 | -17 | 14* | 20* | /
Cc1ccc2nc(SCC(=O)NCc3cccs3)c(C#N)cc2c1 | 15* | 47* | 0 | -1 | 37* | 49* | 22*
Cc1cc(NC(=O)CSc2nc3c(C)cccc3cc2C#N)no1 | 27* | 83* | -38 | -27 | 43* | 72* | 53* | RORg DNA counter=>40
CC1=C2NC(N)=[N+](CC3CC3)C(Cc3ccccc3)[C@@H]2n2c(=O)n(-c3ccccc3)c(=O)n2C1 (stereo not given in full) | / | 0 | / | / | / | / | /
COc1cc(OC)cc(-c2c(Sc3ccccc3)c3cc(-c4ccc5c(c4)OCCO5)ccc3n2C)c1 | 45* | 23* | / | -31 | 55* | 73* | 21*
CCN=C1S/C(=C\c2ccc(N3CCOCC3)cc2C)C(=O)N1CC | -2 | 0 | 0 | 9 | / | / | /
N#Cc1c(N)nc(SCC(=O)NCc2ccc3c(c2)OCO3)c(C#N)c1-c1cccs1 | 50* | 85* | -1 | -26 | 23* | 40* | 54* | RORg DNA counter=>40
N#Cc1cccc(NC(=O)OCCN2C(=O)CCC23CCC(c2ccccc2)CC3)c1 (stereo not given) | / | -6 | / | / | / | / | /
COc1ccccc1-c1c(C(F)(F)F)oc2cc(OS(C)(=O)=O)ccc2c1=O | 0 | -8 | 4 | -2 | / | / | /
COc1ccccc1C(=O)Nc1cccc(NC(=O)c2ccccc2OC)n1 | -1 | 23* | 4 | 19 | / | / | 13
CCOc1ccc(OCCSc2nc3ccccc3c(=O)[nH]2)cc1 | 39* | 26* | 7 | 1 | 37* | 52* | 11
O=C(NCc1ccccc1)C1CCN(c2nc(-c3ccc(Br)cc3)cs2)CC1 | / | -6 | / | / | / | / | /

Source: PubChem BioAssay
